Assay results reported in ChEMBL document CHEMBL2375290, “Nonclassical antifolates, part 3: synthesis, biological evaluation and molecular modeling study of some new 2-heteroarylthio-quinazolin-4-ones” (Eur J Med Chem, 2013).
In brackets after ≈: the same amount, converted by molar mass.

Legend:
Pseudomonas aeruginosa [1] = experiment: Antimicrobial activity against Pseudomonas aeruginosa after 24 hrs by micro-dilution susceptibility method; assay type: functional
Summary of the method: (§1)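 Broth microdilution in Müller-Hinton broth against S. aureus IFO 3060, B. subtilis IFO 3007, E. coli IFO 3301 and P. aeruginosa IFO 3448. These are the same standard strains used in the disc-diffusion primary screen. Compounds were solubilized in DMSO. MIC recorded as the minimal inhibitory concentration.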

Bacillus subtilis [2] = experiment: Antimicrobial activity against Bacillus subtilis after 24 hrs by micro-dilution susceptibility method; assay type: functional; summary of the method: as §1
Micrococcus luteus [3] = experiment: Antimicrobial activity against Micrococcus luteus after 24 hrs by micro-dilution susceptibility method; assay type: functional
Summary of the method: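 MIC by broth microdilution in Müller-Hinton broth against M. luteus IFO 3232, the same strain used in the disc-diffusion primary screen.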

Micrococcus luteus [4] = experiment: Antimicrobial activity against Micrococcus luteus at 100 ug after 24 hrs by agar disc diffusion method; assay type: functional
Summary of the method: (§2)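 Agar disc diffusion on Müller-Hinton agar. Sterile 8 mm filter-paper discs were moistened with the compound in DMSO. Strains were B. subtilis IFO 3007 and M. luteus IFO 3232. Plates were incubated at 37 °C, and growth-inhibition zone diameters were measured in mm after 24 h. DMSO served as the solvent control.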

Staphylococcus aureus [5] = experiment: Antimicrobial activity against Staphylococcus aureus after 24 hrs by micro-dilution susceptibility method; assay type: functional; summary of the method: as §1
Bacillus subtilis [6] = experiment: Antimicrobial activity against Bacillus subtilis at 100 ug after 24 hrs by agar disc diffusion method; assay type: functional; summary of the method: as §2
Micrococcus luteus [7] = experiment: Antimicrobial activity against Micrococcus luteus at 200 ug after 24 hrs by agar disc diffusion method; assay type: functional; details: read-out: DIZ
UACC-62 = experiment: Cytotoxicity against human UACC62 cells at 10 uM after 48 hrs by coulter counter analysis; assay type: functional; details: UACC-62, 48 h, read-out: GI
UO-31 = experiment: Cytotoxicity against human UO31 cells at 10 uM after 48 hrs by coulter counter analysis; assay type: functional; details: UO-31, 48 h, read-out: GI
Pseudomonas aeruginosa [8] = experiment: Antimicrobial activity against Pseudomonas aeruginosa at 200 ug after 24 hrs by agar disc diffusion method; assay type: functional; details: read-out: DIZ
NCI-H226 = experiment: Cytotoxicity against human NCI-H226 cells at 10 uM after 48 hrs by coulter counter analysis; assay type: functional; details: NCI-H226, 48 h, read-out: GI
Hs-578T = experiment: Cytotoxicity against human Hs578T cells at 10 uM after 48 hrs by coulter counter analysis; assay type: functional; details: read-out: GI
OVCAR-4 = experiment: Cytotoxicity against human OVCAR4 cells at 10 uM after 48 hrs by coulter counter analysis; assay type: functional; details: OVCAR-4, 48 h, read-out: GI
LOX IMVI = experiment: Cytotoxicity against human LOXIMVI cells at 10 uM after 48 hrs by coulter counter analysis; assay type: functional; details: read-out: GI
SF-295 = experiment: Cytotoxicity against human SF295 cells at 10 uM after 48 hrs by coulter counter analysis; assay type: functional; details: SF-295, 48 h, read-out: GI
[9] = Cytotoxicity against human EKVX cells at 10 uM after 48 hrs by coulter counter analysis; assay type: functional; details: read-out: GI
SNB-75 = experiment: Cytotoxicity against human SNB75 cells at 10 uM after 48 hrs by coulter counter analysis; assay type: functional; details: SNB-75, 48 h, read-out: GI
CAKI-1 = experiment: Cytotoxicity against human Caki1 cells at 10 uM after 48 hrs by coulter counter analysis; assay type: functional; details: CAKI-1, 48 h, read-out: GI
Dihydrofolate reductase = biological target: T1, Dihydrofolate reductase (Bos taurus, UniProt P00376); experiment: Inhibition of bovine DHFR after 2 mins by spectrophotometry
T1 sequence (P00376 whole entry): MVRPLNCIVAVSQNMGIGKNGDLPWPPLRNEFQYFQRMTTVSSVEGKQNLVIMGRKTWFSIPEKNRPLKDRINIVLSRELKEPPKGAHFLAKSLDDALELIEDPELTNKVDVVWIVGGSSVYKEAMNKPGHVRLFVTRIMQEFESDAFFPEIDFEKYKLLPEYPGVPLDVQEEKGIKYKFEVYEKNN

HL-60(TB) = experiment: Cytotoxicity against human HL-60(TB) cells at 10 uM after 48 hrs by coulter counter analysis; assay type: functional; details: HL-60, 48 h, read-out: GI
T47D = experiment: Cytotoxicity against human T47D cells at 10 uM after 48 hrs by coulter counter analysis; assay type: functional; details: read-out: GI
NCI-H522 = experiment: Cytotoxicity against human NCI-H522 cells at 10 uM after 48 hrs by coulter counter analysis; assay type: functional; details: NCI-H522, 48 h, read-out: GI
SNB-19 = experiment: Cytotoxicity against human SNB19 cells at 10 uM after 48 hrs by coulter counter analysis; assay type: functional; details: SNB-19, 48 h, read-out: GI
NCI-H23 = experiment: Cytotoxicity against human NCI-H23 cells at 10 uM after 48 hrs by coulter counter analysis; assay type: functional; details: NCI-H23, 48 h, read-out: GI
CCRF-CEM = experiment: Cytotoxicity against human CCRF-CEM cells at 10 uM after 48 hrs by coulter counter analysis; assay type: functional; details: read-out: GI
A549 = experiment: Cytotoxicity against human A549/ATCC cells at 10 uM after 48 hrs by coulter counter analysis; assay type: functional; details: A549, 48 h, read-out: GI
SN12C = experiment: Cytotoxicity against human SN12C cells at 10 uM after 48 hrs by coulter counter analysis; assay type: functional; details: read-out: GI
Bacillus subtilis [10] = experiment: Antimicrobial activity against Bacillus subtilis at 200 ug after 24 hrs by agar disc diffusion method; assay type: functional; details: read-out: DIZ
Staphylococcus aureus [11] = experiment: Antimicrobial activity against Staphylococcus aureus at 200 ug after 24 hrs by agar disc diffusion method; assay type: functional; details: read-out: DIZ
SR = experiment: Cytotoxicity against human SR cells at 10 uM after 48 hrs by coulter counter analysis; assay type: functional; details: read-out: GI
MOLT-4 = experiment: Cytotoxicity against human MOLT4 cells at 10 uM after 48 hrs by coulter counter analysis; assay type: functional; details: MOLT-4, 48 h, read-out: GI
Escherichia coli [12] = experiment: Antimicrobial activity against Escherichia coli after 24 hrs by micro-dilution susceptibility method
PC-3 = experiment: Cytotoxicity against human PC3 cells at 10 uM after 48 hrs by coulter counter analysis; assay type: functional; details: PC-3, 48 h, read-out: GI
MDA-MB-435 = experiment: Cytotoxicity against human MDA-MB-435 cells at 10 uM after 48 hrs by coulter counter analysis; assay type: functional; details: MDA-MB-435, 48 h, read-out: GI
MDA-MB-231 = experiment: Cytotoxicity against human MDA-MB-231 cells at 10 uM after 48 hrs by coulter counter analysis; assay type: functional; details: MDA-MB-231, 48 h, read-out: GI
RPMI-8226 = experiment: Cytotoxicity against human RPMI8226 cells at 10 uM after 48 hrs by coulter counter analysis; assay type: functional; details: RPMI-8226, 48 h, read-out: GI
MCF7 = experiment: Cytotoxicity against human MCF7 cells at 10 uM after 48 hrs by coulter counter analysis; assay type: functional; details: MCF7, 48 h, read-out: GI
SK-MEL-5 = experiment: Cytotoxicity against human SK-MEL-5 cells at 10 uM after 48 hrs by coulter counter analysis; assay type: functional; details: SK-MEL-5, 48 h, read-out: GI
Escherichia coli [13] = experiment: Antimicrobial activity against Escherichia coli at 200 ug after 24 hrs by agar disc diffusion method; assay type: functional; details: read-out: DIZ
A498 = experiment: Cytotoxicity against human A498 cells at 10 uM after 48 hrs by coulter counter analysis; assay type: functional; details: A498, 48 h, read-out: GI
IGROV-1 = experiment: Cytotoxicity against human IGROV1 cells at 10 uM after 48 hrs by coulter counter analysis; assay type: functional; details: IGROV-1, 48 h, read-out: GI
RXF 393 = experiment: Cytotoxicity against human RXF393 cells at 10 uM after 48 hrs by coulter counter analysis; assay type: functional; details: RXF 393, 48 h, read-out: GI
[14] = Cytotoxicity against human NCI-ADR-RES cells at 10 uM after 48 hrs by coulter counter analysis; assay type: functional; details: read-out: GI
Malme-3M = experiment: Cytotoxicity against human MALME-3M cells at 10 uM after 48 hrs by coulter counter analysis; assay type: functional; details: read-out: GI

Work on GENTAMICIN yielded an MIC (Pseudomonas aeruginosa [1]) of 1 µg/mL, an MIC (Bacillus subtilis [2]) of 2 µg/mL and an MIC (Micrococcus luteus [3]) of 2 µg/mL. The inhibition zone (IZ) (Micrococcus luteus [4]) was 18 mm, the MIC (Staphylococcus aureus [5]) was 2 µg/mL and the inhibition zone (IZ) (Bacillus subtilis [6]) was 25 mm.
`COc1cc2nc(Sc3ncccc3C(=O)O)n(Cc3ccccc3)c(=O)c2cc1OC` showed a zone of inhibition at 200 µg/disc (Micrococcus luteus [7]) of 15 mm, an inhibition of growth at 10 µM (UACC-62) of 11.6% and an inhibition of growth at 10 µM (UO-31) of 14.6%. It also gave a zone of inhibition at 200 µg/disc (Pseudomonas aeruginosa [8]) of 12 mm, an inhibition of growth at 10 µM (NCI-H226) of 14% and an inhibition of growth at 10 µM (Hs-578T) of under 10%. For the same compound, the inhibition of growth at 10 µM (OVCAR-4) was 14.3%, the inhibition of growth at 10 µM (LOX IMVI) was under 10% and the inhibition of growth at 10 µM (SF-295) was under 10%. For the same compound, the inhibition of growth at 10 µM [9] was 23.1%, the inhibition of growth at 10 µM (SNB-75) was under 10% and the inhibition of growth at 10 µM (CAKI-1) was 15.9%. The IC50 (Dihydrofolate reductase) was 5 µM, the MIC (Bacillus subtilis [2]) was 2 µg/mL (≈ 4.45 µM) and the inhibition of growth at 10 µM (HL-60(TB)) was 13.2%. The inhibition of growth at 10 µM (T47D) was under 10%, the inhibition of growth at 10 µM (NCI-H522) was 17.3% and the inhibition of growth at 10 µM (SNB-19) was under 10%. For the same compound, the inhibition of growth at 10 µM (NCI-H23) was under 10%, the inhibition of growth at 10 µM (CCRF-CEM) was under 10% and the inhibition of growth at 10 µM (A549) was under 10%. It also gave an inhibition of growth at 10 µM (SN12C) of under 10%, a zone of inhibition at 200 µg/disc (Bacillus subtilis [10]) of 26 mm and a zone of inhibition at 200 µg/disc (Staphylococcus aureus [11]) of 22 mm. For the same compound, the MIC (Staphylococcus aureus [5]) was 4 µg/mL (≈ 8.9 µM), the inhibition of growth at 10 µM (SR) was 29.8% and the inhibition of growth at 10 µM (MOLT-4) was 13.8%. For the same compound, the MIC (Escherichia coli [12]) was 4 µg/mL (≈ 8.9 µM), the inhibition of growth at 10 µM (PC-3) was under 10% and the inhibition of growth at 10 µM (MDA-MB-435) was under 10%. It also gave an inhibition of growth at 10 µM (MDA-MB-231) of under 10%, an inhibition of growth at 10 µM (RPMI-8226) of 12.5% and an inhibition of growth at 10 µM (MCF7) of 13.5%. For the same compound, the inhibition of growth at 10 µM (SK-MEL-5) was under 10%, the zone of inhibition at 200 µg/disc (Escherichia coli [13]) was 18 mm and the inhibition of growth at 10 µM (A498) was under 10%. For the same compound, the inhibition of growth at 10 µM (IGROV-1) was under 10%, the inhibition of growth at 10 µM (RXF 393) was under 10% and the inhibition of growth at 10 µM [14] was under 10%. It also gave an inhibition of growth at 10 µM (Malme-3M) of under 10%.
